Assay [1] concerns the target 5-hydroxytryptamine receptor 4 (Cavia porcellus, UniProt O70528). Briefly: Displacement of [3H]GR113808 from Dunkin-Hartley guinea pig brain striatum 5HT4R after 30 mins. A digest of the protocol: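 Striatal crude membranes from decapitated guinea pigs, diluted in 50 mM Hepes pH 7.4, were incubated with [3H]17 (0.2 nM final) at 37 °C for 30 min. Separation by rapid filtration on PEI-treated GF/B filters, then scintillation counting. Nonspecific binding was defined with 30 µM 5-HT. Ki was derived as IC50/(1+L/Kd). Mean ± SEM of 3 independent determinations run in duplicate.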
On the technique in general: In a radioligand displacement assay an active substance lowers the binding of a labelled ligand.

For assay [2], the target named is T1, 5-hydroxytryptamine receptor 4 (Homo sapiens, UniProt Q13639). Briefly: Antagonist activity at Rluc-tagged human 5HT4R expressed in human SH-SY5Y cells assessed as inhibition of serotonin-induced receptor/Gbeta1 coupling by BRET assay. Format: cell-based. The gist of the method:
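Cell-free BRET on enriched membranes (5 µg protein in PBS) from […] neuroblastoma cells retrovirally co-expressing Rluc-tagged human 5-HT4R and RGFP-fused Gβ1. Coupling was induced with 100 nM serotonin and inhibited by ligand at 8 log-spaced concentrations. IC50 for 50% inhibition of coupling was computed from the concentration-inhibition curves.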
Background: Bioluminescence resonance energy transfer reports proximity on the nanometre scale.

The target of assay [3] is T1, 5-hydroxytryptamine receptor 4. Briefly: Partial agonist activity at Rluc-tagged human 5HT4R expressed in human SH-SY5Y cells assessed as effect on serotonin-induced receptor/Gbeta1 coupling by BRET assay. Format: cell-based. The gist of the method: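 BRET on membranes (5 µg protein in PBS) from […] cells co-expressing Rluc-human 5-HT4R and RGFP-Gβ1, with ligand at 10 µM. The baseline recorded without ligand was subtracted, and the BRET ratio was expressed relative to that obtained with 10 µM serotonin. Means ± SEM of 3 determinations.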

T1 sequence (Q13639 whole entry, the tested form may be a part): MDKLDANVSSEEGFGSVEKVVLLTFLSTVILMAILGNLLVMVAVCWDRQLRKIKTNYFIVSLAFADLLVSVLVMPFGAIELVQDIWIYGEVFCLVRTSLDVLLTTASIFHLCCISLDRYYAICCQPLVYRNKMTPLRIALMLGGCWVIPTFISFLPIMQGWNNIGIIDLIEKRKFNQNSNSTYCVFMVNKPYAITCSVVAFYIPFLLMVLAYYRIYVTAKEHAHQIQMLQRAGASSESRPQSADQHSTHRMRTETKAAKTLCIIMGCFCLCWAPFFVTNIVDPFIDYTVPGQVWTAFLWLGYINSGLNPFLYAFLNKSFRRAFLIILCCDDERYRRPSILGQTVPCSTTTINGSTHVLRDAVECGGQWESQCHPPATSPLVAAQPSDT
Chain of 5-hydroxytryptamine receptor 4 (Cavia porcellus, UniProt O70528) (O70528 whole entry): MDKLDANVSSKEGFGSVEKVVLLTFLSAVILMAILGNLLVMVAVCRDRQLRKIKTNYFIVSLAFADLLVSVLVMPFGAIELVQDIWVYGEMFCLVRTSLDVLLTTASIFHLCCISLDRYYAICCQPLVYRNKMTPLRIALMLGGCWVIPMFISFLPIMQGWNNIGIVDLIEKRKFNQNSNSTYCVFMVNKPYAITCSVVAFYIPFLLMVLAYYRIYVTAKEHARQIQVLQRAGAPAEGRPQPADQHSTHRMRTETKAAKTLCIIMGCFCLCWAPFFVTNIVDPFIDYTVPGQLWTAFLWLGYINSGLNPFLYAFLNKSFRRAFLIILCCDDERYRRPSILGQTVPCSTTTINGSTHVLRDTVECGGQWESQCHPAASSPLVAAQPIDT

Broadly, the Ki is the equilibrium dissociation constant of an inhibitor or competing ligand from its target. High values mean a looser hold on the target, low ones a stronger hold on the target. In assay [1], `O=C1c2cccc3nc(N4CCCCC4)cc(c23)C(=O)N1CCCN1CCCCC1` displayed a Ki of 344 nM.

As for `O=C1c2cccc3nc(N4CCCC4)cc(c23)C(=O)N1CCCN1CCCCC1`, in assay [1], the Ki was over 1000 nM. For orientation: IC50 means the concentration at which inhibition is half-maximal. In assay [1], `COc1cc2c3c(cccc3n1)C(=O)N(CCCN1CCCCC1)C2=O` registered a Ki of 44 nM. The IC50 in assay [2] was 110 nM. In the case of `COc1cc(C(=O)OCCCN2CCCCC2)c2ccccc2n1`, the Ki in assay [1] amounted to 52 nM. Further, the 50% inhibitory concentration (IC50) in assay [2] was 203 nM. For `COc1cc(N)c(Cl)cc1C(=O)OCCCN1CCCCC1`, in assay [3], the IC50 stood at 49 nM. Affinity in assay [1] was put at a Ki of 19 nM. In assay [1], `O=C1c2cc(N3CCCC3)nc3cccc(c23)CN1CCCN1CCCCC1` returned a Ki of over 1000 nM.

`O=C1c2cccc3nc(Cl)cc(c23)C(=O)N1CCCN1CCCCC1`: the affinity in assay [1], expressed as Ki, was 105 nM. Moreover, in assay [2], the IC50 amounted to 453 nM. As for `O=C1c2cc(Cl)nc3cccc(c23)CN1CCCN1CCCCC1`, in assay [3], the IC50 came out at 195 nM. This compound also registered a Ki in assay [1] of 563 nM.

The compound `COc1cc2c3c(cccc3n1)CN(CCCN1CCCCC1)C2=O` registered a Ki in assay [1] of 283 nM. The IC50 in assay [2] is 916 nM.

In the case of `COc1cc(C(=O)NCCCN2CCCCC2)c2ccccc2n1`, the Ki in assay [1] is over 1000 nM.

The record behind these values is ChEMBL document CHEMBL3286104, “Synthesis and structure-activity relationship studies in serotonin 5-HT4 receptor ligands based on a benzo[de][2,6]naphthridine scaffold” (Eur J Med Chem, 2014).
